Assay results pooled from the literature.
Target: Serine/threonine-protein kinase MARK1 (MARK1, Homo sapiens, UniProt Q9P0L2)

Compound | effect on | action | method | concentration | measurement | value
NS(=O)(=O)c1ccc(CNc2nc(Nc3cccc(NC(=O)N4CCCC4)c3)ncc2C2CC2)cc1 | enzyme activity | inhibitor | radiometric | 1 µM | remaining activity | 94%
Cc1cc(C)c(-n2ccn3nc(-c4cccnc4)cc23)cc1NC(=O)c1cc(C#N)cc(S(F)(F)(F)(F)F)c1 | cell-free assay | – | competition with immobilised ligand | 0.1 µM | remaining binding | 96.7%
Cc1cc(NC(=O)c2cccc3cc(-c4cccc5[nH]nc(N)c45)ccc23)ccc1F | enzyme activity | inhibitor | – | 0.1 µM | activity vs control | 133%
COc1cc2ncnc(Nc3ccc(Oc4ccccc4)c(C)c3C)c2cc1OC | enzyme activity | inhibitor | – | 1 µM | inhibition | 2%
CSc1cccnc1N1CCN(Cc2nc3ccccc3[nH]2)CC1 | cell-free assay | – | competition with immobilised ligand | 1 µM | remaining binding | 100%
CCN(CC)CCNC(=O)c1c(C)[nH]c(/C=C2\C(=O)Nc3ccc(F)cc32)c1C | enzyme activity | inhibitor | – | 0.3 µM | inhibition | 50%
Cc1nn(CC(F)(F)F)cc1Nc1ncc(Br)c(NCCc2cnc[nH]2)n1 | enzyme activity | inhibitor | radiometric | 1 µM | remaining activity | 49%
Cc1ccc(Nc2nccc(N(C)c3ccc4c(C)n(C)nc4c3)n2)cc1S(N)(=O)=O | enzyme activity | inhibitor | – | 10 µM | inhibition | 26%
NS(=O)(=O)c1ccc(CNc2nc(Nc3cccc(NC(=O)N4CCCC4)c3)ncc2Br)cc1 | enzyme activity | inhibitor | radiometric | 1 µM | remaining activity | 57%
CCCCN(CCCC)C(=O)CN1C[C@H](c2cc(OC)c3c(c2)OCO3)[C@@H](C(=O)O)[C@@H]1CC(C)(C)CCC | cell-free assay | – | competition with immobilised ligand | 1 µM | remaining binding | 96.5%
FC(F)(F)Oc1cccc(-c2cnc3ccc(-c4ccncc4)nn23)c1 | enzyme activity | inhibitor | radiometric | 5 µM | activity vs control | 95%
CNC(=O)c1cc(Oc2ccc(NC(=O)Nc3ccc(Cl)c(C(F)(F)F)c3)cc2)ccn1 | enzyme activity | inhibitor | – | 0.3 µM | inhibition | 9%
c1cc(CN2CCOCC2)cc(Nc2nccc(NCCc3cnc[nH]3)n2)c1 | enzyme activity | inhibitor | radiometric | 1 µM | remaining activity | 75%
C#Cc1cccc(Nc2ncnc3cc(OCCOC)c(OCCOC)cc23)c1 | cell-free assay | – | – | 0.5 µM | remaining signal | 130%
O=C(NCCCNc1nc(Nc2cccc(NC(=O)N3CCCC3)c2)ncc1I)c1cccs1 | enzyme activity | inhibitor | radiometric | 1 µM | remaining activity | -5%
CC(=O)C1=C(C)N(c2cccc(C(F)(F)F)c2)C(=O)N[C@@H]1c1ccc(C#N)nc1 | cell-free assay | – | competition with immobilised ligand | 1 µM | remaining binding | 100%

Compound | effect on | action | method | concentration | measurement | value
Cc1nn(CC(F)(F)F)cc1Nc1ncc(C2CC2)c(NCc2ccc(S(N)(=O)=O)cc2)n1 | enzyme activity | inhibitor | radiometric | 1 µM | remaining activity | 108%
CC/C(=N\NC(=O)NCc1cccc(O)c1)c1ccc(O)c(C)c1O | enzyme activity | inhibitor | – | 0.1 µM | inhibition | -2.5%
COc1cc(-c2cn(C3CCc4ccccc4N(CC(F)(F)F)C3=O)nn2)ccc1-n1ccc(C)n1 (centres unmarked) | cell-free assay | – | competition with immobilised ligand | 1 µM | remaining binding | 99%
Cc1ncc([N+](=O)[O-])n1C(=NO)c1ccccc1C(F)(F)F | enzyme activity | inhibitor | – | 10 µM | inhibition | 34.2%
Nc1ncnc2occ(-c3ccc(NC(=O)Nc4cc(C(F)(F)F)ccc4F)cc3)c12 | cell-free assay | inhibitor | – | 20 µM | remaining signal | 34%
CC1=C(C#N)C(c2ccc3c(c2)c(NC(=O)c2ccccc2C)nn3C)C(C#N)=C(C)N1 | cell-free assay | – | competition with immobilised ligand | 1 µM | remaining binding | 100%
COc1cc2c(N3CCN(C(=O)Nc4ccc(OC(C)C)cc4)CC3)ncnc2cc1OCCCN1CCCCC1 | cell-free assay | – | – | 0.5 µM | remaining signal | 89.9%
Cc1nn(CC(F)(F)F)cc1Nc1ncc(Br)c(NCCCNC(=O)C2CCC2)n1 | enzyme activity | inhibitor | radiometric | 1 µM | remaining activity | 8%
CCCS(=O)(=O)Nc1ccc(F)c(C(=O)c2c[nH]c3ncc(-c4ccc(Cl)cc4)cc23)c1F | enzyme activity | inhibitor | – | 1 µM | inhibition | < 10%
N#CCCc1ccc2c(c1)-c1[nH]c3ccc([N+](=O)[O-])cc3c1CC(=O)N2 | cell-free assay | – | – | 0.5 µM | remaining signal | 67.4%
O=C(NCCCNc1nc(Nc2cccc(NC(=O)N3CCCC3)c2)ncc1C1CC1)C1CCC1 | enzyme activity | inhibitor | radiometric | 1 µM | remaining activity | -4%
O=C(NCc1ncc(C(F)(F)F)cc1Cl)c1ccc2c(c1)C1(CCS(=O)(=O)CC1)[C@H](C1CC1)N2S(=O)(=O)c1ccc(F)cc1 | cell-free assay | – | competition with immobilised ligand | 1 µM | remaining binding | 100%
CNc1cccc2cc(C(=O)Nc3ccc(C(=O)O)cc3)c(=O)[nH]c12 | enzyme activity | inhibitor | – | 10 µM | inhibition | -26%
O=C1Nc2ccc(Cl)cc2C1=Cc1cc(Cl)c(O)c(Cl)c1 | cell-free assay | – | – | 0.5 µM | remaining signal | 89.5%
COc1cc(/C=C/C(=O)CC(=O)/C=C/c2ccc(O)c(OC)c2)ccc1O | enzyme activity | inhibitor | – | 1 µM | activity vs control | 79%
CO[C@@H](C)c1c(Nc2ccc([C@@H](N(C)C(=O)C3CCS(=O)(=O)CC3)C(F)(F)F)cc2)cnc2cc(Cl)nn12 | cell-free assay | – | competition with immobilised ligand | 1 µM | remaining binding | 81%
